Test results published in ChEMBL document CHEMBL5506039, “Discovery and Optimization of Tambjamines as a Novel Class of Antileishmanial Agents” (J Med Chem, 2024).

What was measured:
[1] = Therapeutic index, ratio of EC50 for mouse J774.A1 cells to EC50 for antileishmanial activity against Leishmania mexicana MNYC/BZ/62/M379 amastigotes expressing red-shifted firefly luciferase from integrated ribosomal (28S) RNA locus infected in mouse J774.A1 cells; type: toxicity, cell-based; conditions: read-out: TI
[2] = system: Leishmania mexicana; assay: Antileishmanial activity against Leishmania mexicana MNYC/BZ/62/M379 amastigotes expressing red-shifted firefly luciferase from integrated ribosomal (28S) RNA locus infected in mouse J774.A1 cells assessed as parasite survival at 0.1 uM measured after 96 hrs by luminescence based analysis relative to control; type: functional; conditions: MNYC/BZ/62/M379, J774.A1
[3] = system: Leishmania mexicana; assay: Antileishmanial activity against Leishmania mexicana MNYC/BZ/62/M379 amastigotes expressing red-shifted firefly luciferase from integrated ribosomal (28S) RNA locus infected in mouse J774.A1 cells assessed as reduction in parasite survival measured after 96 hrs by luminescence based analysis; type: functional, organism-based; conditions: MNYC/BZ/62/M379, J774.A1, 96 h
Method in brief: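 J774A.1 macrophages infected with stationary-phase luciferase-expressing promastigotes at 10:1 parasites:macrophage, overnight at 37 °C, 5% CO₂. Non-internalized parasites washed off and 1 × 10⁴ cells/well replated in MEM/10% HI-FBS. Compounds in DMSO added as serial 3-fold dilutions (typically 10 μM–1 nM) for 96 h. Luciferase luminescence read; EC50 from log-transformed sigmoidal variable-slope fit. Mean ± SD of ≥2 independent experiments.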

[4] = Cytotoxicity against mouse J774.A1 cells assessed as cell survival at 0.1 uM measured after 96 hrs by SYBR Green II dye based analysis relative to control; type: toxicity; conditions: read-out: Survival
Method in brief: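 Uninfected J774A.1 mouse macrophages were plated at 1 × 10⁴ cells/well in DMEM with 10% heat-inactivated FBS and left 3 h at 37 °C to reattach. Compounds were added from DMSO, and analogues were screened at 0.1 μM. After 96 h at 37 °C in 5% CO₂, medium was removed. SYBR Green II (1:1000 in 1% Triton/PBS) was added for 1 h in the dark at room temperature, and fluorescence was read at Ex 485/Em 535 as a DNA-content measure of viability.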

[5] = Cytotoxicity against mouse J774.A1 cells assessed as reduction in cell survival measured after 96 hrs by SYBR Green II dye based analysis; type: toxicity
Method in brief: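 Uninfected J774A.1 macrophages, 1 × 10⁴ cells/well in DMEM/10% HI-FBS, reattached 3 h, then exposed to compounds for 96 h. DNA content read after lysis with SYBR Green II (1:1000 in 1% Triton/PBS), 1 h dark at room temperature, fluorescence Ex 485/Em 535.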

[6] = Metabolic stability in pre-warmed pooled human liver microsomes assessed as half life at 1 uM measured upto 60 mins by LC-MS analysis; type: ADME, Microsome
Method in brief: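 Compound at 1 μM final with 0.5 mg/mL pooled human or mouse liver microsomes, 1.3 mM NADP and 3.3 mM MgCl₂ in 100 mM potassium phosphate, pH 7.4. Reaction started with 1 U/mL G6PD at 37 °C with shaking.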

Structure (SMILES): FC(F)(F)Oc1ccc(OC2=CC(c3ccc[nH]3)=N/C2=C\NCC2CCCCCC2)cc1
- selectivity ratio [1]: 4.3
- survival at 0.1 µM [2]: 42.9%
- EC50 [3]: 167 nM
- viability at 96 h, 0.1 µM [4]: 97.6%
- EC50 at 96 h [5]: 717 nM

Structure (SMILES): CC1=C(C)/C(=C/Nc2ccc(C)cc2)N=C1c1ccc[nH]1
- survival at 0.1 µM [2]: 74%
- viability at 96 h, 0.1 µM [4]: 54.2%

Structure (SMILES): CCC1=C(CC)/C(=C/NC2CCCCCCC2)N=C1c1ccc[nH]1
- survival at 0.1 µM [2]: 17%
- viability at 96 h, 0.1 µM [4]: 29.5%

Structure (SMILES): Cc1ccc(N/C=C2\N=C(c3ccc[nH]3)C3=C2CCCC3)cc1.Cl
- survival at 0.1 µM [2]: 112%
- viability at 96 h, 0.1 µM [4]: 95.1%
- half-life at 1 µM [6]: 42.1 min

Structure (SMILES): CCC1=C(CC)/C(=C/NC2CCCCCC2)N=C1c1ccc[nH]1
- survival at 0.1 µM [2]: 27.5%
- viability at 96 h, 0.1 µM [4]: 26.7%

Structure (SMILES): CCC1=C/C(=C/NC2CCCCCC2)N=C1c1ccc[nH]1
- survival at 0.1 µM [2]: 33.9%
- viability at 96 h, 0.1 µM [4]: 32.2%

Structure (SMILES): CC1=C(C)/C(=C/NCC2CCCCCC2)N=C1c1ccc[nH]1
- selectivity ratio [1]: 17
- survival at 0.1 µM [2]: 14.2%
- EC50 [3]: 91.7 nM
- viability at 96 h, 0.1 µM [4]: 53.2%
- EC50 at 96 h [5]: 1600 nM

Structure (SMILES): Clc1ccc(N/C=C2\N=C(c3ccc[nH]3)C3=C2CCCC3)cc1
- survival at 0.1 µM [2]: 103%
- viability at 96 h, 0.1 µM [4]: 67.2%

Structure (SMILES): CC1=C(C)/C(=C/Nc2ccc(Cl)cc2)N=C1c1ccc[nH]1
- survival at 0.1 µM [2]: 92.2%
- viability at 96 h, 0.1 µM [4]: 88.1%

Structure (SMILES): COC1=CC(c2ccc[nH]2)=N/C1=C\NC1CCN(Cc2ccccc2)CC1
- selectivity ratio [1]: 7.9
- survival at 0.1 µM [2]: 24.6%
- EC50 [3]: 79.5 nM
- viability at 96 h, 0.1 µM [4]: 124%
- EC50 at 96 h [5]: 625 nM

Structure (SMILES): CC1=C/C(=C/NC2CCCCCCC2)N=C1c1ccc[nH]1
- survival at 0.1 µM [2]: 48.6%
- viability at 96 h, 0.1 µM [4]: 150%

Structure (SMILES): FC(F)(F)Oc1ccc(N/C=C2\N=C(c3ccc[nH]3)C3=C2CCCC3)cc1
- survival at 0.1 µM [2]: 84.9%
- viability at 96 h, 0.1 µM [4]: 92.7%

Structure (SMILES): Clc1ccc(OC2=CC(c3ccc[nH]3)=N/C2=C\NC2CCCCCC2)cc1
- selectivity ratio [1]: 5.8
- survival at 0.1 µM [2]: 19.8%
- EC50 [3]: 63.7 nM
- viability at 96 h, 0.1 µM [4]: 100%
- EC50 at 96 h [5]: 367 nM

Structure (SMILES): CC1=C(C)/C(=C/Nc2ccc(Oc3ccc(C)cc3)cc2)N=C1c1ccc[nH]1
- survival at 0.1 µM [2]: 111%
- viability at 96 h, 0.1 µM [4]: 66.2%

Structure (SMILES): CCCCCCN/C=C1\N=C(c2ccc[nH]2)C=C1Oc1ccc(OC(F)(F)F)cc1
- selectivity ratio [1]: 3.6
- survival at 0.1 µM [2]: 46.1%
- EC50 [3]: 303 nM
- viability at 96 h, 0.1 µM [4]: 110%
- EC50 at 96 h [5]: 1100 nM

Structure (SMILES): Fc1cc(F)cc(OC2=CC(c3ccc[nH]3)=N/C2=C\NC2CCCCCC2)c1
- survival at 0.1 µM [2]: 87.2%
- viability at 96 h, 0.1 µM [4]: 65.8%

Structure (SMILES): CC1=C/C(=C/NC2CCCCCC2)N=C1c1ccc[nH]1
- survival at 0.1 µM [2]: 89%
- viability at 96 h, 0.1 µM [4]: 127%

Structure (SMILES): CCCCCCCCCCCN/C=C1\N=C(c2ccc[nH]2)C=C1Oc1ccc(OC(F)(F)F)cc1
- survival at 0.1 µM [2]: 58%
- viability at 96 h, 0.1 µM [4]: 96.7%

Structure (SMILES): FC(F)(F)Oc1ccc(C2=CC(c3ccc[nH]3)=N/C2=C\NC2CCCCCC2)cc1
- survival at 0.1 µM [2]: 77.9%
- viability at 96 h, 0.1 µM [4]: 95.8%

Structure (SMILES): COc1ccc(Oc2ccc(N/C=C3\N=C(c4ccc[nH]4)C(C)=C3C)cc2)cc1
- survival at 0.1 µM [2]: 108%
- viability at 96 h, 0.1 µM [4]: 65.9%

Structure (SMILES): C[C@H]1CC[C@@H](N/C=C2\N=C(c3ccc[nH]3)C=C2Oc2ccc(OC(F)(F)F)cc2)CC1
- survival at 0.1 µM [2]: 79.9%
- viability at 96 h, 0.1 µM [4]: 112%

Structure (SMILES): C[C@H]1CC[C@H](N/C=C2\N=C(c3ccc[nH]3)C=C2Oc2cc(F)cc(F)c2)CC1
- survival at 0.1 µM [2]: 96.2%
- viability at 96 h, 0.1 µM [4]: 55.3%

Structure (SMILES): COC1=CC(c2ccc[nH]2)=N/C1=C\Nc1ccccc1OC(F)(F)F
- survival at 0.1 µM [2]: 69.9%
- viability at 96 h, 0.1 µM [4]: 81%

Structure (SMILES): C(/NC1CCCCCCC1)=C1/N=C(c2ccc[nH]2)C2=C1CCCC2
- survival at 0.1 µM [2]: 33.4%
- viability at 96 h, 0.1 µM [4]: 75.8%

Structure (SMILES): COC1=CC(c2ccc[nH]2)=N/C1=C\Nc1ccc(Cl)cc1
- selectivity ratio [1]: > 21
- survival at 0.1 µM [2]: 9.85%
- EC50 [3]: 47 nM
- viability at 96 h, 0.1 µM [4]: 95.4%
- EC50 at 96 h [5]: > 1000 nM

Structure (SMILES): FC(F)(F)Oc1ccc(OC2=CC(c3ccc[nH]3)=N/C2=C\NC2CCCCC2)cc1
- selectivity ratio [1]: 11.7
- survival at 0.1 µM [2]: 52.7%
- EC50 [3]: 84 nM
- viability at 96 h, 0.1 µM [4]: 81.3%
- EC50 at 96 h [5]: 982 nM

Structure (SMILES): CC1=C(C)/C(=C/NC23CC4CC(CC(C4)C2)C3)N=C1c1[nH]c(C)cc1C
- selectivity ratio [1]: 14
- survival at 0.1 µM [2]: 12.5%
- EC50 [3]: 46.5 nM
- viability at 96 h, 0.1 µM [4]: 93.2%
- EC50 at 96 h [5]: 667 nM

Structure (SMILES): CC1=C(C)/C(=C/Nc2ccc(OC(F)(F)F)cc2)N=C1c1ccc[nH]1
- survival at 0.1 µM [2]: 102%
- viability at 96 h, 0.1 µM [4]: 77.2%

Structure (SMILES): CCC1=C/C(=C/NC2CCCCCCC2)N=C1c1ccc[nH]1
- survival at 0.1 µM [2]: 34.6%
- viability at 96 h, 0.1 µM [4]: 35.8%

Structure (SMILES): CCCCCCCCCCCN/C=C1\N=C(c2ccc[nH]2)C=C1OC
- selectivity ratio [1]: > 21
- survival at 0.1 µM [2]: 11.9%
- EC50 [3]: 47.5 nM
- viability at 96 h, 0.1 µM [4]: 112%
- EC50 at 96 h [5]: > 1000 nM

Structure (SMILES): C[C@H]1CC[C@H](N/C=C2\N=C(c3ccc[nH]3)C=C2c2ccc(OC(F)(F)F)cc2)CC1
- survival at 0.1 µM [2]: 81.6%
- viability at 96 h, 0.1 µM [4]: 116%

Structure (SMILES): CC1=C(C)/C(=C/NC2CCCCCC2)N=C1c1[nH]c(C)cc1C
- survival at 0.1 µM [2]: 43.8%
- EC50 [3]: 182 nM
- viability at 96 h, 0.1 µM [4]: 56.8%

Structure (SMILES): C[C@H]1CC[C@H](N/C=C2\N=C(c3ccc[nH]3)C=C2Oc2ccc(Cl)cc2)CC1
- selectivity ratio [1]: 4.4
- survival at 0.1 µM [2]: 27.5%
- EC50 [3]: 72.3 nM
- viability at 96 h, 0.1 µM [4]: 80.1%
- EC50 at 96 h [5]: 321 nM

Structure (SMILES): FC(F)(F)Oc1ccc(OC2=CC(c3ccc[nH]3)=N/C2=C\N[C@H]2CC[C@H](C(F)(F)F)CC2)cc1
- selectivity ratio [1]: 9.6
- survival at 0.1 µM [2]: 33.2%
- EC50 [3]: 88.7 nM
- viability at 96 h, 0.1 µM [4]: 108%
- EC50 at 96 h [5]: 852 nM

Structure (SMILES): FC(F)(F)Oc1ccc(OC2=CC(c3ccc[nH]3)=N/C2=C\NC2CCCCCCC2)cc1
- selectivity ratio [1]: 9.9
- survival at 0.1 µM [2]: 37.6%
- EC50 [3]: 99 nM
- viability at 96 h, 0.1 µM [4]: 92.9%
- EC50 at 96 h [5]: 982 nM

Structure (SMILES): COC1=CC(c2ccc[nH]2)=N/C1=C\NC1CCCCC1
- selectivity ratio [1]: > 25
- survival at 0.1 µM [2]: 7.33%
- EC50 [3]: 40.5 nM
- viability at 96 h, 0.1 µM [4]: 88.9%
- EC50 at 96 h [5]: > 1000 nM

Structure (SMILES): FC(F)(F)Oc1ccc(OC2=CC(c3ccc[nH]3)=N/C2=C\NC2CCCCCC2)cc1
- selectivity ratio [1]: 4.1
- survival at 0.1 µM [2]: 43%
- EC50 [3]: 155 nM
- viability at 96 h, 0.1 µM [4]: 82.8%
- EC50 at 96 h [5]: 642 nM

Structure (SMILES): CCCCCCCCCCCCCCCCOP(=O)([O-])OCC[N+](C)(C)C [MILTEFOSINE]
- selectivity ratio [1]: > 29
- survival at 0.1 µM [2]: 0.02%
- EC50 [3]: 3460 nM
- viability at 96 h, 0.1 µM [4]: 39.2%
- EC50 at 96 h [5]: > 100000 nM
